Test results reported in publication PMC5148661 (ACS infectious diseases, 2016).
Several values for one entry are separate records, joined by “and”; a condition that tells them apart may be missing. Equal values may be shown once. Read-outs that look alike come from different tables or passages of the source.

Legend:
hERG channel = hERG channel (Homo sapiens, UniProt Q12809); experiment: hERG channel patch clamp; assay type: cell-based; conditions: for IC50: hERG IC50, partial dose response curve
Method in brief: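 hERG current measured by IonWorks automated patch-clamp electrophysiology at a contract lab. Top concentration tested was 33 μM.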

Rat DHODH = Rat DHODH (Rattus norvegicus, UniProt Q63707); experiment: DHODH inhibition, DCIP-based assay; assay type: biochemical
[1] = system: D10w/yDHODH P. falciparum cell line; experiment: growth inhibition of transgenic P. falciparum expressing yeast DHODH; assay type: cell-based
Method in brief: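 D10 parasites transfected with yeast DHODH were grown in human erythrocytes in RPMI 1640 with 0.5% Albumax II. EC50 came from a 72 h dose–response growth assay read by SYBR Green DNA fluorescence.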

P. falciparum 3D7 = experiment: whole cell P. falciparum 3D7 blood stage 72 h assay, albumax media; assay type: cell-based; conditions: for EC50: Plasmodium falciparum, 3D7, 72 h
[2] = system: P. cynomolgi large and small forms; experiment: P. cynomolgi liver stage assay in primary rhesus monkey hepatocytes; assay type: cell-based; conditions: concentrations at or below 10 μM; human serum-based media
[3] = metabolic stability in liver microsomes; assay type: in vitro ADME; conditions: rat
Mouse DHODH = Mouse DHODH (Mus musculus, UniProt O35435); experiment: DHODH inhibition, DCIP-based assay; assay type: biochemical
[4] = pharmacokinetics after IV and oral dosing; assay type: in vivo, dogs; conditions: dog, plasma, 1 mg/kg
Method in brief: (§1)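 Single IV and oral doses were given. Mice and rats received about 2 mg/kg IV and 5–50 mg/kg orally, with blood sampled over 30–48 h from 2 mice per time point or 2 rats. Dogs received 1 mg/kg by each route (n=3). Plasma was separated by centrifugation and assayed by LC/MS, and parameters were derived non-compartmentally.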

[5] = metabolic stability in liver microsomes; assay type: in vitro ADME; conditions: mouse
[6] = system: P. falciparum field isolates; experiment: P. falciparum clinical isolates; assay type: cell-based; conditions: Plasmodium falciparum, 72 h, read-out: unbound EC50
P. vivax DHODH = P. vivax DHODH (Plasmodium vivax, UniProt A5K1N1); experiment: DHODH inhibition, DCIP-based assay; assay type: biochemical
CYP2C9 = CYP2C9 (Homo sapiens, UniProt P11712); experiment: reversible cytochrome P450 inhibition; assay type: in vitro ADME
Method in brief: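 Reversible inhibition of human CYP isoforms tested with isoform-specific probe substrates. Time-dependent (mechanism-based) inhibition was also assessed.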

P. falciparum DHODH = P. falciparum DHODH (Plasmodium falciparum, UniProt Q08210); experiment: DHODH inhibition, DCIP-based spectrophotometric steady-state assay; assay type: biochemical
[7] = molecular target: P. berghei DHODH (PbDHODH) (Plasmodium berghei, UniProt A0A509AEH5); experiment: DHODH inhibition, DCIP-based assay; assay type: biochemical
P. cynomolgi DHODH = P. cynomolgi DHODH (Plasmodium cynomolgi, UniProt K6UE05); experiment: DHODH inhibition, DCIP-based assay; assay type: biochemical
Human DHODH = Human DHODH (Homo sapiens, UniProt Q02127); experiment: DHODH inhibition, DCIP-based assay; assay type: biochemical
[8] = human pharmacokinetic and dose predictions
Method in brief: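 Human PK was predicted by PBPK modelling from human liver microsome clearance. Allometric scaling of unbound clearance after IV dosing in mouse, rat and dog served as a comparison. Half-life was derived from predicted clearance and Vss. A plasma profile was simulated for a single 200 mg oral dose in the fasted state.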

[9] = kinetic solubility in pH 6.5 buffer; assay type: physicochemical; conditions: aqueous buffer pH 6.5, pH 6.5
Ames tester strains = experiment: GLP Ames 5 strain test; conditions: with and without metabolic activation
physchem = assay type: physicochemical
[10] = stability in plasma and blood; assay type: in vitro ADME; conditions: plasma 37°C over 5 h; blood over 4 h
[11] = system: P. falciparum Pf3D7^0087/N9; experiment: P. falciparum SCID mouse efficacy model; assay type: in vivo
[12] = P. falciparum SCID mouse efficacy model; assay type: in vivo; conditions: NOD-scid IL-2Rγnull (NSG), mouse, blood, oral
[13] = rat 7-day exploratory toxicity study; assay type: in vivo; conditions: rat 7-day exploratory toxicity study (data not shown)
[14] = solubility by equilibration in physiologically-relevant media; assay type: physicochemical
[15] = metabolic stability in liver microsomes; assay type: in vitro ADME; conditions: human
[16] = system: set of 100 human channels and enzymes; experiment: CEREP diversity panel; conditions: 10 μM ([…])
Rabbit DHODH = Rabbit DHODH (Oryctolagus cuniculus, UniProt G1SWF3); experiment: DHODH inhibition, DCIP-based assay; assay type: biochemical
[17] = cytotoxicity against a human cell line; assay type: cell-based; conditions: human, HepG2 cells
Human HepG2 cells = experiment: cytotoxicity against a human cell line; assay type: cell-based
[18] = incubation in cryopreserved hepatocytes; assay type: in vitro ADME, human; conditions: 10 μM over 120 minutes
Method in brief: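 Human cryopreserved hepatocytes at 1 × 10^6 cells/mL were incubated with test compound at 10 μM. Metabolites were assigned by accurate mass measurement.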

[19] = pharmacokinetics after IV and oral dosing; assay type: in vivo, mice
Method in brief: as §1

hERG channel, sequence (Q12809 whole entry): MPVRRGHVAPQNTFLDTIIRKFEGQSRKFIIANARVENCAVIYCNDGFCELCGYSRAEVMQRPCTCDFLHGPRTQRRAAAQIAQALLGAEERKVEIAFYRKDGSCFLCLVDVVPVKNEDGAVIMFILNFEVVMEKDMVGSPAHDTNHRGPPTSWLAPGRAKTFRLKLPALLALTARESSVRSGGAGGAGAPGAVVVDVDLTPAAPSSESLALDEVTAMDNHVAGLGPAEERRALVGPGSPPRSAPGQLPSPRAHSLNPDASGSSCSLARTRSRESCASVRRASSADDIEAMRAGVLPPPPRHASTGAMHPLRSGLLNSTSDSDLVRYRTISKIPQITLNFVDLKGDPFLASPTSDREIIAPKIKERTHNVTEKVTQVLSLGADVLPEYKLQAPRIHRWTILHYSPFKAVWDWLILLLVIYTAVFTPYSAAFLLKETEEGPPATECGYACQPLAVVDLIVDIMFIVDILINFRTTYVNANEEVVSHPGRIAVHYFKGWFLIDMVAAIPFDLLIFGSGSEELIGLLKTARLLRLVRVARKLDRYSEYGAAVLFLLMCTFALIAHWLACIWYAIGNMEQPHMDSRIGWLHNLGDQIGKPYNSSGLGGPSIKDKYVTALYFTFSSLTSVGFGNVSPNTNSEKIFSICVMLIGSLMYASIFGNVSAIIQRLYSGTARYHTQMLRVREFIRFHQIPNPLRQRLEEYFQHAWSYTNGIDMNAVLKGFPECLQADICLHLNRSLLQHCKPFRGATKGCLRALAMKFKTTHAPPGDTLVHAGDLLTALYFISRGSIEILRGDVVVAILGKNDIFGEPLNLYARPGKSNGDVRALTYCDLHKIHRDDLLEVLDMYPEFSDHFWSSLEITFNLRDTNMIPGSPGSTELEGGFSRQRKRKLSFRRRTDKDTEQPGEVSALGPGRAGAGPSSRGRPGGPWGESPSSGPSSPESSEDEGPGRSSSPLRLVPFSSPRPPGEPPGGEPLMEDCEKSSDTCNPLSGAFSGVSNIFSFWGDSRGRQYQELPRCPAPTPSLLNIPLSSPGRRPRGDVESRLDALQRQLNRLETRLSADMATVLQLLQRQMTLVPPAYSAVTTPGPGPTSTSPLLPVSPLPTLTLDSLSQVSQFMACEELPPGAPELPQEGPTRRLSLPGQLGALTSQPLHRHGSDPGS
P. berghei DHODH (PbDHODH), sequence (A0A509AEH5 132-517): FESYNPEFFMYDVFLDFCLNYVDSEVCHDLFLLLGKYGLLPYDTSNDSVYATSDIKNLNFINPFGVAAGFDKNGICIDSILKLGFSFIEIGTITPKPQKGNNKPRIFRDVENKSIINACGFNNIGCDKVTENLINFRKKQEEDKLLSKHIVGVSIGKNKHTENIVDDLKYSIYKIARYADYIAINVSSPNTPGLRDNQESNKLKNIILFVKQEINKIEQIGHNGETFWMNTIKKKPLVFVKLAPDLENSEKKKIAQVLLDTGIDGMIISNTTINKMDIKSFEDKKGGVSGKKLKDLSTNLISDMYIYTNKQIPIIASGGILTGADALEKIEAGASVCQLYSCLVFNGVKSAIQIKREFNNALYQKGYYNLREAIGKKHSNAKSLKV
Mouse DHODH, sequence (O35435 whole entry): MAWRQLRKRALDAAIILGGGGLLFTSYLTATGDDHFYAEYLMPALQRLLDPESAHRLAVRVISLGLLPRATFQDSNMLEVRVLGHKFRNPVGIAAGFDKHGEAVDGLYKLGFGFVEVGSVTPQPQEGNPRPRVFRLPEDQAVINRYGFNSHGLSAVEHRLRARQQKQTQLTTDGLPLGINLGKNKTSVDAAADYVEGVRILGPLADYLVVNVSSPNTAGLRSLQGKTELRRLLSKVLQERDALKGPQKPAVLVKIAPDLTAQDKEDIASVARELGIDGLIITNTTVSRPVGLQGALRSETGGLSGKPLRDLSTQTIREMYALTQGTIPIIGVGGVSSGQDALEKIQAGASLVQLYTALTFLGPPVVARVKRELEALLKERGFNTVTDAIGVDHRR
Rat DHODH, sequence (Q63707 whole entry): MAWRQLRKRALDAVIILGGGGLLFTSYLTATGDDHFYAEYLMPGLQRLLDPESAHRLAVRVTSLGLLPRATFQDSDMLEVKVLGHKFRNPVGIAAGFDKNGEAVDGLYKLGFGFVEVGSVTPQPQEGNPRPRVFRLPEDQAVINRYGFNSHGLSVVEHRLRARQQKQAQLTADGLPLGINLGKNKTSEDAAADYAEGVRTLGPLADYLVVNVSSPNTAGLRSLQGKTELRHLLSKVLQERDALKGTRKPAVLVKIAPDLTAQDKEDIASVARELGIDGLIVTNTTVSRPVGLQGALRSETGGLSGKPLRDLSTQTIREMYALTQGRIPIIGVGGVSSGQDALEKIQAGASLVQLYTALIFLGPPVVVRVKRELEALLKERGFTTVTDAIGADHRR
P. vivax DHODH, sequence (A5K1N1 160-572): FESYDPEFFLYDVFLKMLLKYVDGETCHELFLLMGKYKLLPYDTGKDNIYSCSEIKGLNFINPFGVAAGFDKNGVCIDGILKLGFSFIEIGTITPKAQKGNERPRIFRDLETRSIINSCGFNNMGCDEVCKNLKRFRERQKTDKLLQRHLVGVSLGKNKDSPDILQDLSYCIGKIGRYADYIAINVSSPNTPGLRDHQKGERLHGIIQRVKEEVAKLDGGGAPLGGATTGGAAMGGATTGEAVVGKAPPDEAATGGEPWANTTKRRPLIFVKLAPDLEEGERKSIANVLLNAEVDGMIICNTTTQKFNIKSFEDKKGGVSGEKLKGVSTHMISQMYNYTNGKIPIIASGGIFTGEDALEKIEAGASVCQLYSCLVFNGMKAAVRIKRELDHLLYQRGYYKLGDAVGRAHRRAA
P. cynomolgi DHODH, sequence (K6UE05 1-385): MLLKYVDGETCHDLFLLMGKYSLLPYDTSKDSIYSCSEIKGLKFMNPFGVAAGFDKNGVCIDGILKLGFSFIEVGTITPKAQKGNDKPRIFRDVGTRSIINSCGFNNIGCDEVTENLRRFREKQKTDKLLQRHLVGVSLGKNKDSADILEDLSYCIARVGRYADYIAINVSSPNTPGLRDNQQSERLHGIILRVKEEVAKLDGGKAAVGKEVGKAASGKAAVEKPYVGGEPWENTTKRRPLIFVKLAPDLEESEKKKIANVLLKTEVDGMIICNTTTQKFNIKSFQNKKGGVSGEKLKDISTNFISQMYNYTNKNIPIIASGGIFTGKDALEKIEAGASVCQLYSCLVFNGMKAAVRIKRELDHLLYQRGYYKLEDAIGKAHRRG
Human DHODH, sequence (Q02127 whole entry): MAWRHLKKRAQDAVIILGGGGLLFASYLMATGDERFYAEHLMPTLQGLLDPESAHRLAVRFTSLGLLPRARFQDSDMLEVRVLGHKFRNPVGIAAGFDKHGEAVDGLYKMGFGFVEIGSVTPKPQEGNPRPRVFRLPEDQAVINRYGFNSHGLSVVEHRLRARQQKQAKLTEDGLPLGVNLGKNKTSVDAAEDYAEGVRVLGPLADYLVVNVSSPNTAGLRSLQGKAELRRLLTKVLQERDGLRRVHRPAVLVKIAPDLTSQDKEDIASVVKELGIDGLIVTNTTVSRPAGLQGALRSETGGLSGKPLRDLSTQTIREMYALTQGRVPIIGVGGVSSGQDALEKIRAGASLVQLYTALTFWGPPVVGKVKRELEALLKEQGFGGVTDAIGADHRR
CYP2C9, sequence (P11712 whole entry, canonical isoform): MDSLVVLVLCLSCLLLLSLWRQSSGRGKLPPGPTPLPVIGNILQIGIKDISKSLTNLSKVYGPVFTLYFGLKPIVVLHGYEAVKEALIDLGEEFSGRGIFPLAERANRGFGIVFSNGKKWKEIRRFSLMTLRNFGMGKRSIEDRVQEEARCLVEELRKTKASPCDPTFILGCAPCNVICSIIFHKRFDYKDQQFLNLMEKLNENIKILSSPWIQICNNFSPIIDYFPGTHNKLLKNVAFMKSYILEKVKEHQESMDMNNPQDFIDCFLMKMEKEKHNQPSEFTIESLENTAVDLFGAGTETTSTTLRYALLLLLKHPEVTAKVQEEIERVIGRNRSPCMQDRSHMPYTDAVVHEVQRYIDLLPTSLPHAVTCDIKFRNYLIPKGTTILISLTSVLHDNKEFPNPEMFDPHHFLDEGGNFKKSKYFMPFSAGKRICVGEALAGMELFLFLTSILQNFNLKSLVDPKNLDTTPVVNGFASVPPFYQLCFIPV
Rabbit DHODH, sequence (G1SWF3 1-395): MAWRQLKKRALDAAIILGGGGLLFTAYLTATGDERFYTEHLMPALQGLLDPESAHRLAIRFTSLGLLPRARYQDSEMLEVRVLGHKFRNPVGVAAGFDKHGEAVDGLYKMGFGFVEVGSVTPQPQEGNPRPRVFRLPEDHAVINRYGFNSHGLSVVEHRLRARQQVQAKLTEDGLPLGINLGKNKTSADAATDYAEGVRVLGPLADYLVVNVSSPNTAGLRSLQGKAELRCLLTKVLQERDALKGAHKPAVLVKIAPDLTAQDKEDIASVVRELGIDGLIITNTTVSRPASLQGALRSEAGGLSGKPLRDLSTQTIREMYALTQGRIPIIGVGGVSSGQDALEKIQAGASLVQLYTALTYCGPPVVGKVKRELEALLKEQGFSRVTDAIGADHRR
P. falciparum DHODH, sequence (Q08210 158-569 limits assumed): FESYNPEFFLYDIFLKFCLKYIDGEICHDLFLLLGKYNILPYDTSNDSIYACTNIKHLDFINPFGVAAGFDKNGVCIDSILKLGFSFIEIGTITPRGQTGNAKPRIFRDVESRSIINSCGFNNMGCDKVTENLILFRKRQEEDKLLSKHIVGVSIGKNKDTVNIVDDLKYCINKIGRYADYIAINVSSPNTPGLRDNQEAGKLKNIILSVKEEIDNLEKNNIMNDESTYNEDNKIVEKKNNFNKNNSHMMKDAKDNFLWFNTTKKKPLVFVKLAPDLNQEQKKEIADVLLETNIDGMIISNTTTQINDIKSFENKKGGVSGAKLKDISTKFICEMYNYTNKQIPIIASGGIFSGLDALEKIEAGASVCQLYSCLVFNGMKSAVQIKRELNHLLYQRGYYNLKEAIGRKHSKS

Cc1cc(Nc2ccc(C(F)(F)F)nc2)n2nc(C(C)(F)F)nc2n1 [DSM421, 2-(1,1-Difluoroethyl)-5-methyl-N-(6-(trifluoromethyl)pyridin-3-yl)-[1,2,4]triazolo[1,5-a]pyrimidin-7-amine]
concentration giving 20% hERG inhibition (hERG channel): ~ 10 μM and 3.6 μg/mL | IC50 (hERG channel): 26.2 µM | IC50 (hERG channel; maximum concentration 33 μM): 26.2 µM | IC50 (Rat DHODH): 22 µM | fold reduction of inhibitory activity in comparison to DSM265 (Rat DHODH; rodent (rat) enzyme): 10 fold | inhibition of D10w/yDHODH line [1]: did not inhibit this line | EC50 ([1]; read-out: EC50 on D10 cells transfected with yeast DHODH): > 10 µM | fold less potent than DSM265 against P. falciparum 3D7 parasites (P. falciparum 3D7): 3 fold | fold lower intrinsic potency than DSM265 based on unbound concentrations (P. falciparum 3D7; 48 and 72 h in vitro assays): 10 fold | EC50 (P. falciparum 3D7; read-out: Pf3D7 EC50): 0.014 µM | EC50 (P. falciparum 3D7; read-out: unbound EC50): 0.007 µM | radical cure activity, liver stage [2]: did not show radical cure activity | microsomal CLint at 1 μM [3]: < 7 µL/min/mg | IC50 (Mouse DHODH): 18 µM | fold reduction of inhibitory activity in comparison to DSM265 (Mouse DHODH; rodent (mouse) enzyme): 10 fold | half-life [4]: 15 to 18 h | CLint scaled ([4]; intravenous): 4.5 mL/min/kg | Vd ([4]; iv): 0.8 L/kg | clearance ([4]; iv): 0.5 mL/min/kg | Tmax ([4]; po): 4 h | bioavailability ([4]; po): ~100% | microsomal CLint at 1 μM [5]: < 7 µL/min/mg | EC50 [6]: 0.012 µM | IC50 (P. vivax DHODH): 0.094 µM | fold lower activity (higher IC50) on P. vivax DHODH than PfDHODH (P. vivax DHODH): 2 fold | inhibition at 20 µM (CYP2C9): 22% | IC50 (P. falciparum DHODH): 0.053 µM | IC50 [7]: 5 µM | fold less active against PbDHODH than PfDHODH [7]: 100 fold | IC50 (P. cynomolgi DHODH): 0.012 µM | IC50 (Human DHODH): > 100 µM | predicted unbound human clearance ([8]; allometric scaling of mice, rats and dogs IV unbound clearance): 2.2 mL/min/kg | estimated human half-life ([8]; human): ~ 78 h | half-life ([8]; human, plasma, estimated human half-life): 78 h | solubility kinetic [9]: > 100 µg/mL | GLP Ames 5 strain test result (Ames tester strains): no obvious cytotoxicity in any tester strain at any tested dose level | logD (physchem; pH 7.4, measured Log D7.4, text (Table S6)): 2.36 | measured Log D7.4 (physchem; text (Table S6)): 2.4 | stability in plasma and blood [10]: stable | tolerability ([11]; SCID mice, oral QD 4 days): well tolerated and no adverse reactions were noted | Cav at ED90 ([11]; blood): 0.53 µg/mL | Cmin at 5 mg/kg/day ([11]; blood): 330 ng/mL | Cmin at ED90 ([11]; blood): 0.1 µg/mL | ED90 24 h after the last dose ([11]; oral QD for 4 days): 2.6 mg/kg/day | dose giving maximum parasite killing ([11]; oral QD for 4 days): ≥ 5 mg/kg/day | AUC(0-t) ([12]; 2.6 mg/kg/day): 12900 ng·h/mL | AUC(0-t) ([12]; 5 mg/kg/day): 30800 ng·h/mL | tolerability [13]: well tolerated | fold more soluble than DSM265 [14]: 6-80 fold | microsomal CLint at 1 μM [15]: < 7 µL/min/mg | inhibition in CEREP diversity panel [16]: no significant inhibition | IC50 (Rabbit DHODH): > 100 µM | EC50 [17]: > 50 µM | selectivity window HepG2 over activity against P. falciparum (Human HepG2 cells): 600-5000 fold | degradation in human hepatocyte incubations [18]: minimal degradation | fold increase of plasma AUC ([19]; mice, oral, for a 9-fold increase in dose): 13 fold | half-life ([19]; mouse, plasma): ~2 h | Vd ([19]; mouse, plasma, iv, 2 mg/kg): 0.9 L/kg | clearance ([19]; mouse, plasma, iv, 2 mg/kg): 5.1 mL/min/kg | Tmax ([19]; mouse, plasma, po): 1 to 2 h | bioavailability ([19]; mouse, plasma, po): > 100%
